Results reported in ChEMBL document CHEMBL3286391, “High content screening of diverse compound libraries identifies potent modulators of tubulin dynamics” (ACS Med Chem Lett, 2014).
pEC50: −log10 of the molar value. Calls of active or inactive are those of the source. No cut-off for these calls is given here.

How the values were obtained:
U2OS [1] = experiment: Induction of mitotic arrest in human U2OS cells assessed as mitotic index after 20 hrs by microscopic analysis
U2OS [2] = experiment: Growth inhibition of human U2OS cells after 72 hrs by sulforhodamine B assay; format: functional
Outline: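 GI50 in U2OS cells. Mean of at least two independent experiments, each in triplicate.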

[3] = Solubility of the compound at >1 uM; format: physicochemical
Tubulin (Homo sapiens) = Tubulin (Homo sapiens) (UniProt P68371+Q9H4B7+P0DPH7+P68366+Q13509+Q71U36+P04350+Q3ZCM7+P07437+P68363+Q9BQE3+Q6PEY2+Q13885+Q9BVA1+Q9BUF5); experiment: Binding affinity to tubulin in human U2OS cells assessed as disruption of tubulin network at 100 nM after 20 hrs by DAPI staining-based confocal microscopic analysis; format: cell-based
Outline: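 U2OS cells treated with compound, then stained with DAPI and an α-tubulin antibody. Tubulin network imaged by confocal microscopy.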

Sus scrofa [4] = species on record: Sus scrofa; experiment: Inhibition of porcine alpha/beta tubulin polymerization at 10 uM after 1 hr by spectrophotometric analysis
Outline: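 Tubulin (3 mg/mL) incubated with compound (10 μM) and GTP at 37 °C for 1 h to monitor polymerization.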

Sus scrofa [5] = species on record: Sus scrofa; experiment: Displacement of colchicine from porcine alpha/beta tubulin assessed as decrease in colchicine fluorescence intensity at 5 to 20 uM after 1 hr by spectrophotometric analysis relative to control
Outline: (§1)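 Colchicine (3 μM), tubulin (3 μM) and compound incubated 1 h at 37 °C. Colchicine fluorescence intensity read at ex/em 365/435 nm. Nocodazole served as positive control. Mean ± s.e.m. of one experiment run in triplicate.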

Sus scrofa [6] = species on record: Sus scrofa; experiment: Displacement of colchicine from porcine alpha/beta tubulin assessed as decrease in colchicine fluorescence intensity after 1 hr by spectrophotometric analysis
Outline: as §1

Sus scrofa [7] = species on record: Sus scrofa; experiment: Displacement of BODIPY-FL-vinblastine from porcine alpha/beta tubulin at 20 to 60 uM after 20 hrs by fluorescence polarization assay
Outline: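 Fluorescence polarization assay with FL-BODIPY-vinblastine tracer (2 μM) and tubulin (2 μM). Unlabeled vinblastine served as positive control. Ex/em 485/520 nm. Mean ± s.e.m. of one experiment run in triplicate.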

[8] = Solubility of the compound; format: physicochemical
[9] = Stability of the compound; format: physicochemical
U2OS [10] = experiment: Induction of mitotic arrest in human U2OS cells at 50 uM after 72 hrs by microscopic analysis relative to control; format: functional; details: in the assay text read “after 20 hrs” for “after 72 hrs”
Outline: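 Primary screen in U2OS cells at a single 50 μM concentration, in triplicate. Cells stained for phospho-histone H3 with Hoechst counterstain and imaged by automated high content microscopy. Percentage of mitotically arrested cells calculated by algorithm.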

U2OS [11] = experiment: Induction of mitotic arrest in human U2OS cells assessed as mitotic index after 72 hrs by microscopic analysis; format: functional, cell-based; details: in the assay text read “after 20 hrs” for “after 72 hrs”
Outline: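 Phenotypic high content assay in U2OS osteosarcoma cells. Cells stained for phosphorylated histone H3 (mitotic marker) and Hoechst, imaged on an automated high content microscope. An algorithm scores the percentage of cells arrested in mitosis. MI EC50 is the mean of at least two independent experiments, each in triplicate.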

SMILES | pEC50 (U2OS [1]) | GI50 (U2OS [2]) | other results
O=C(Cc1ccc(-c2ccc3c(c2)OCO3)cc1)NCc1ccco1 | 6.84 | 0.031 µM | 
O=C(Cc1ccc2ccccc2c1)NCc1ccco1 | 4.89 |  | 
CC(C)CNC(=O)Cc1ccc(-c2ccccc2)cc1 | < 4.40 |  | 
O=C(NCc1ccco1)c1ccc(-c2ccccc2)cc1 | < 4.40 |  | 
O=C(Cc1ccc(-c2ccccc2)cc1)Nc1ccccc1 | < 4.40 |  | 
O=C(NCc1ccco1)c1cc2ccccc2o1 | < 4.40 |  | 
O=C(NCc1ccco1)c1cnc2ccccc2c1 | < 4.40 |  | 
COC(=O)Nc1nc2cc(C(=O)c3cccs3)ccc2[nH]1 [NOCODAZOLE] | 7.30 |  | Imax (Sus scrofa [5]): 85%; inhibition (Sus scrofa [4]): Active
C[C@H](NC(=O)Cc1ccc(-c2ccccc2)cc1)c1ccccc1 | < 4.40 |  | 
O=C(Cc1ccc(-c2ccc(OC(F)(F)F)cc2)cc1)NCc1ccco1 |  | 0.12 µM | 
C[C@@H](NC(=O)Cc1ccc(-c2ccccc2)cc1)c1ccccc1 | 5.32 |  | 
COc1c(C)cc(-c2ccc(CC(=O)NCc3ccco3)cc2)cc1C | 5.93 | 0.603 µM | 
O=C(NCc1ccco1)c1ccc(C(=O)c2ccccc2)cc1 | < 4.40 |  | 
O=C(NCc1ccco1)c1ccccc1-c1ccccc1 | < 4.40 |  | 
Cc1ccc(-c2ccc(CC(=O)NCc3ccco3)cc2)cc1F | 6.47 | 0.1 µM | 
COc1cc(-c2ccc(CC(=O)NCc3ccco3)cc2)cc(OC)c1OC | < 4.40 |  | 

More lines, main results first:

pEC50 (U2OS [1]) | GI50 (U2OS [2]) | SMILES | other results
4.78 |  | O=C(Cc1ccc(-c2ccccc2)cc1)NCc1ccncc1 | 
7.55 | 0.011 µM | CC(=O)c1ccc(-c2ccc(CC(=O)NCc3ccccc3)cc2)cc1 | solubility [3]: Insoluble; Activity (Tubulin (Homo sapiens)): Active
< 4.70 |  | O=C(Cc1ccc(-c2ccc(C(=O)O)cc2)cc1)NCc1ccco1 | 
5.01 |  | O=C(Cc1ccc(-c2ccccc2)cc1)NCc1ccccn1 | 
< 4.40 |  | O=C(Cc1ccc(-c2ccccc2)cc1)NCc1cccc(Br)c1 | inhibition (Sus scrofa [4]): inactive
4.89 |  | CC(=O)c1ccccc1-c1ccc(CC(=O)NCc2ccco2)cc1 | 
7.12 | 0.024 µM | CC(=O)c1ccc(-c2ccc(CC(=O)NCc3ccco3)cc2)cc1 | 
7.29 | 0.021 µM | CNC(=O)c1ccc(-c2ccc(CC(=O)NCc3ccco3)cc2)cc1 | inhibition (Sus scrofa [6]): Dose-dependent effect; inhibition (Sus scrofa [7]): inactive; Imax (Sus scrofa [5]): 45%; solubility [8]: soluble; inhibition (Sus scrofa [4]): Active; Activity (Tubulin (Homo sapiens)): Active; Stability [9]: Stable
6.29 | 0.15 µM | O=C(Cc1ccc(-c2ccccc2)cc1)NCc1ccco1 | Activity (U2OS [10]): 40%; inhibition (Sus scrofa [4]): Active; inhibition (U2OS [11]): Dose-dependent effect
5.72 |  | COc1ccc(CNC(=O)Cc2ccc(-c3ccccc3)cc2)cc1 | 
6.60 |  | O=C(Cc1ccc(-c2ccccc2)cc1)NCc1ccccc1 | 
7.14 | 0.024 µM | COC(=O)c1ccc(-c2ccc(CC(=O)NCc3ccco3)cc2)cc1 | 
7.09 | 0.027 µM | COC(=O)c1ccc(-c2ccc(CC(=O)NCc3ccccc3)cc2)cc1 | 
4.52 |  | CN(Cc1ccccc1)C(=O)Cc1ccc(-c2ccccc2)cc1 | 
7.00 | 0.046 µM | CC(C)CNC(=O)c1ccc(-c2ccc(CC(=O)NCc3ccco3)cc2)cc1 | 
6.31 | 0.12 µM | CC(=O)Nc1cccc(-c2ccc(CC(=O)NCc3ccco3)cc2)c1 | 
6.28 | 0.111 µM | N#Cc1ccc(-c2ccc(CC(=O)NCc3ccco3)cc2)cc1 | inhibition (Sus scrofa [4]): Active
